Data reported in ChEMBL document CHEMBL5653631, “A Potent and Selective ULK1 Inhibitor Suppresses Autophagy and Sensitizes Cancer Cells to Nutrient Stress” (iScience, 2018).
Each block holds one compound with its values, some of them ahead of it.

Key:
[1] = target: T1, Serine/threonine-protein kinase Sgk1 (Homo sapiens) (UniProt O00141); assay: Inhibition of human recombinant SGK1 at 500 nM related to control ULK1
T1 sequence (whole entry): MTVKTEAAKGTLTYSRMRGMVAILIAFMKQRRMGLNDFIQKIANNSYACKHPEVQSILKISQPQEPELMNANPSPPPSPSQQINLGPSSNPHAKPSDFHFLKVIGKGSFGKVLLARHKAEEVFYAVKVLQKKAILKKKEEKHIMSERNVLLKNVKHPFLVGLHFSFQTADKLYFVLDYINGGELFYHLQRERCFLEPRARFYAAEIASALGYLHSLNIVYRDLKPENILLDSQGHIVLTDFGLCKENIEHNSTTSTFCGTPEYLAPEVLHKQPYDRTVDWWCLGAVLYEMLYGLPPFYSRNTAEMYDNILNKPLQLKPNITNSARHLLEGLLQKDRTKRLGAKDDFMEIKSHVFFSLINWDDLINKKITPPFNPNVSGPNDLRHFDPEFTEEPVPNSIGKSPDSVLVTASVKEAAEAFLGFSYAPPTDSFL

[2] = target: Casein kinase I isoform gamma-1 (Homo sapiens) (UniProt Q9HCP0); assay: Inhibition of human recombinant CK1g1 at 500 nM in presence of ATP by radiometric assay relative to control
[3] = target: Serine/threonine-protein kinase B-raf (Homo sapiens) (UniProt P15056); assay: Inhibition of human recombinant BRAF at 500 nM related to control ULK1
[4] = target: Mitogen-activated protein kinase 1 (Homo sapiens) (UniProt P28482); assay: Inhibition of human recombinant Erk2 at 500 nM in presence of ATP by radiometric assay relative to control
[5] = target: TGF-beta receptor type-2 (Homo sapiens) (UniProt P37173); assay: Inhibition of human recombinant TGFbR2 at 500 nM in presence of ATP by radiometric assay relative to control
[6] = target: Homeodomain-interacting protein kinase 3 (Homo sapiens) (UniProt Q9H422); assay: Inhibition of human recombinant HIPK3 at 15 nM related to control ULK1
[7] = target: T2, G protein-coupled receptor kinase 3 (Homo sapiens) (UniProt P35626); assay: Inhibition of human recombinant BARK2 at 15 nM in presence of ATP by radiometric assay relative to control
T2 sequence (whole entry): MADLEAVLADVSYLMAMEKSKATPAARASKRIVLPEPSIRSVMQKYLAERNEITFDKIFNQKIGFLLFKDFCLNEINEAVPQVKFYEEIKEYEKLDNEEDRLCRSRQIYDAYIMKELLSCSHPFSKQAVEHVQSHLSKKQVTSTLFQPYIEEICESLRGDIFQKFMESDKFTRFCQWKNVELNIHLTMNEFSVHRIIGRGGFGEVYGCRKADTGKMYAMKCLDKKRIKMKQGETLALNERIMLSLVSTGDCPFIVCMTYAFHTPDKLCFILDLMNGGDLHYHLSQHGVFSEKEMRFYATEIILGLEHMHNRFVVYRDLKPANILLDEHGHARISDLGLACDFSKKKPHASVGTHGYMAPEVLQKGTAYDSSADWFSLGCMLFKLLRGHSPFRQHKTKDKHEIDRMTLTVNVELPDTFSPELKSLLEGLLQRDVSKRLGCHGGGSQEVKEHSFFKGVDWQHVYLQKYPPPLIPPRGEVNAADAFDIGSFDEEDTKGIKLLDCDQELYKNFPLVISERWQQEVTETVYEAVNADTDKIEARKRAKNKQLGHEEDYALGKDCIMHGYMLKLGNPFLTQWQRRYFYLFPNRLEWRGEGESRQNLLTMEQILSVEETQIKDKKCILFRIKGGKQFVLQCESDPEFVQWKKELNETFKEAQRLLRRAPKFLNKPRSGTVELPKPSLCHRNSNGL
Procedure, shortened: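 Part of a radiometric in vitro activity panel of 327 recombinant human kinases. Each kinase was tested in duplicate at one inhibitor concentration. Activity remaining was expressed as a percentage of the vehicle control, and percent inhibition was taken as 100 minus that value.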

[8] = target: Mitogen-activated protein kinase kinase kinase 20 (Homo sapiens) (UniProt Q9NYL2); assay: Inhibition of human recombinant ZAK at 15 nM related to control ULK1
[9] = target: Serine/threonine-protein kinase 38-like (Homo sapiens) (UniProt Q9Y2H1); assay: Inhibition of human recombinant NDR2 at 15 nM related to control ULK1
[10] = target: Serine/threonine-protein kinase MARK1 (Homo sapiens) (UniProt Q9P0L2); assay: Inhibition of human recombinant MARK1 at 15 nM related to control ULK1
[11] = target: Tyrosine-protein kinase BTK (Homo sapiens) (UniProt Q06187); assay: Inhibition of human recombinant BTK at 15 nM in presence of ATP by radiometric assay relative to control
[12] = target: Calcium/calmodulin-dependent protein kinase kinase 2 (Homo sapiens) (UniProt Q96RR4); assay: Inhibition of human recombinant CaMKK2 at 40 nM related to control ULK1
[13] = target: T3, Serine/threonine-protein kinase 17A (Homo sapiens) (UniProt Q9UEE5); assay: Inhibition of human recombinant DRAK1 at 40 nM in presence of ATP by radiometric assay relative to control
T3 sequence (whole entry): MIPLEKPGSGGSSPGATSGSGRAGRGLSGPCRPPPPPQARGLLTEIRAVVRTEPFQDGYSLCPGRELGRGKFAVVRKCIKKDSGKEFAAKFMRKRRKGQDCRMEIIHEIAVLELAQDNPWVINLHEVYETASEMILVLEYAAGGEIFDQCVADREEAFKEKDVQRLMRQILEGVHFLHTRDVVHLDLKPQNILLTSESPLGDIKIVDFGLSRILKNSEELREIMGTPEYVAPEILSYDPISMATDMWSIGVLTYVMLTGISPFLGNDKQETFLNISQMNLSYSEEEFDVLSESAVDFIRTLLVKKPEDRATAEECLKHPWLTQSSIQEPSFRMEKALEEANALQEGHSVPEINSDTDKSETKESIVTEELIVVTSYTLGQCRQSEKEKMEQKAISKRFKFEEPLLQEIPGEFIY

[14] = target: Calcium/calmodulin-dependent protein kinase kinase 1 (Homo sapiens) (UniProt Q8N5S9); assay: Inhibition of human recombinant CaMKK1 at 40 nM related to control ULK1
[15] = target: Serine-protein kinase ATM (Homo sapiens) (UniProt Q13315); assay: Inhibition of human recombinant ATM at 40 nM related to control ULK1
Procedure, shortened: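 Radiometric activity assays in a panel of 327 human recombinant kinases, each run in duplicate at one inhibitor concentration. Activity remaining is expressed as percent of vehicle control, and percent inhibition is calculated as 100% minus percent activity remaining.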

[16] = target: Death-associated protein kinase 2 (Homo sapiens) (UniProt Q9UIK4); assay: Inhibition of human recombinant DAPK2 at 40 nM related to control ULK1
[17] = target: Mitogen-activated protein kinase 10 (Homo sapiens) (UniProt P53779); assay: Inhibition of human recombinant JNK3 at 40 nM in presence of ATP by radiometric assay relative to control
Sequence of Mitogen-activated protein kinase 10 (Homo sapiens) (P53779 whole entry): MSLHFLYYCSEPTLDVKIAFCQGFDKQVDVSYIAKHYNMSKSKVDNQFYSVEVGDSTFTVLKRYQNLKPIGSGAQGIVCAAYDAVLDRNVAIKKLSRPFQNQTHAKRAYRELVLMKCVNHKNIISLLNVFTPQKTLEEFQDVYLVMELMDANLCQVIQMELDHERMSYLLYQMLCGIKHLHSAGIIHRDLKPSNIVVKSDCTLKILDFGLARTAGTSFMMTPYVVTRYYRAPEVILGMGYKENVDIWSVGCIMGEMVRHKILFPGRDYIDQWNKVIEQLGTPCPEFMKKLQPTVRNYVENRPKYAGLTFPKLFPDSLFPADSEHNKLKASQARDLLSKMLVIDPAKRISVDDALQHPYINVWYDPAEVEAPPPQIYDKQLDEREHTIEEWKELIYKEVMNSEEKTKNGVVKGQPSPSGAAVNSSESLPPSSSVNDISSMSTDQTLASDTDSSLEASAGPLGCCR

Sequence of Serine/threonine-protein kinase B-raf (Homo sapiens) (P15056 whole entry): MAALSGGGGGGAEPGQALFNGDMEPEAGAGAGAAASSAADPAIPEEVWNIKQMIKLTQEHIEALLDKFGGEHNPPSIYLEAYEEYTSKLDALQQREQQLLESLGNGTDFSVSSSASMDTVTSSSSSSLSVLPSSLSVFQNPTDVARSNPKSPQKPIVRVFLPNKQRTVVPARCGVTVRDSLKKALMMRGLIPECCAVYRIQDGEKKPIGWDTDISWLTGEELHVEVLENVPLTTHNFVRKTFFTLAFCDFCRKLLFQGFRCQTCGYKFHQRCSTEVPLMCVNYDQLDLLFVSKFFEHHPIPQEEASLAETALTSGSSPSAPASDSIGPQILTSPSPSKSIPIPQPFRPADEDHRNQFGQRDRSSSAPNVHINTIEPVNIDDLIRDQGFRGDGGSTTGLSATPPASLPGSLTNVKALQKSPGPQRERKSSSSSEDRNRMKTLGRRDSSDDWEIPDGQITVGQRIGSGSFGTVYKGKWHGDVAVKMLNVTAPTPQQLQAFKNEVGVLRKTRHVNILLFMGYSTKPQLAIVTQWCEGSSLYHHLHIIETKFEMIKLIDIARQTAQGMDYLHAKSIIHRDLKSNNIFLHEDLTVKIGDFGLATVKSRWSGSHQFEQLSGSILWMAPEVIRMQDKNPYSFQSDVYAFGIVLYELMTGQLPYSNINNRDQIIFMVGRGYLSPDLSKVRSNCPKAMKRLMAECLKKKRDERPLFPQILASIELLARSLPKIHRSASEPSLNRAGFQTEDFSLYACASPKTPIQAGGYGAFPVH
Sequence of TGF-beta receptor type-2 (Homo sapiens) (P37173 whole entry): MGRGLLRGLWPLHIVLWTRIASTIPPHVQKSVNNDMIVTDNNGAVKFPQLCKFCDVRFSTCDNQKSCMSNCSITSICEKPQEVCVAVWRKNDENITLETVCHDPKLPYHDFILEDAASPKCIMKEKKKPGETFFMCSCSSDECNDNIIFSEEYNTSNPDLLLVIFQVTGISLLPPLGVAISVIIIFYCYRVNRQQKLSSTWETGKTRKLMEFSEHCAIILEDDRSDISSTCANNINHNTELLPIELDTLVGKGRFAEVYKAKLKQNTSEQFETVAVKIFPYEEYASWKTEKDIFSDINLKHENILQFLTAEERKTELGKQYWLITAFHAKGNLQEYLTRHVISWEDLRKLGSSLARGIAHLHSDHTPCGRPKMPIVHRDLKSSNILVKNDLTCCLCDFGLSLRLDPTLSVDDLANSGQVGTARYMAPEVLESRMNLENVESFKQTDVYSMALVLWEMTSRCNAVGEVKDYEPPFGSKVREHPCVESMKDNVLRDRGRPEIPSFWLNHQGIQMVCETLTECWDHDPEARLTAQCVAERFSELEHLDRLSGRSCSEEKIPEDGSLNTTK
Sequence of Death-associated protein kinase 2 (Homo sapiens) (Q9UIK4 whole entry, looked up): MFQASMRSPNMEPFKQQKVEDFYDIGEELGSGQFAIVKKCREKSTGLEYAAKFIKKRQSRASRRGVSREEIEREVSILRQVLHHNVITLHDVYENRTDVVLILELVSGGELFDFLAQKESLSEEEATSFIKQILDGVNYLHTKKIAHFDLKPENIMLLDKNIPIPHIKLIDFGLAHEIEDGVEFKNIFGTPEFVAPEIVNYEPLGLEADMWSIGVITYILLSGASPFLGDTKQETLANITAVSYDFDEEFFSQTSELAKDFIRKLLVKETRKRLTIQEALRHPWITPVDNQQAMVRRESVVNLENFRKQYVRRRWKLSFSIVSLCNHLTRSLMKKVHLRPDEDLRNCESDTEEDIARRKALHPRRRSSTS
Sequence of Serine/threonine-protein kinase 38-like (Homo sapiens) (Q9Y2H1 2-464 limits assumed): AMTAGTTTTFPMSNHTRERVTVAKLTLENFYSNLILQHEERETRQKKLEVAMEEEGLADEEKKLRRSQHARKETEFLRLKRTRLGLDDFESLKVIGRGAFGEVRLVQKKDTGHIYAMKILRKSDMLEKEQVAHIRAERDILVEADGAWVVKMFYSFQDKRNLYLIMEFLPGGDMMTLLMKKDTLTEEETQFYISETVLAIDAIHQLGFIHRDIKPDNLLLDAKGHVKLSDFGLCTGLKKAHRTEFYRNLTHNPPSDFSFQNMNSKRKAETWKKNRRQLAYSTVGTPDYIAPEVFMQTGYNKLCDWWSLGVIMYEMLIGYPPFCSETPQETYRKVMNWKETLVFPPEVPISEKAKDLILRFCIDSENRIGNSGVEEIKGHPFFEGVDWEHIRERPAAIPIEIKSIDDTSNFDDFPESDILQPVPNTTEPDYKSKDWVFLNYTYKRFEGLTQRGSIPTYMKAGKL
Sequence of Calcium/calmodulin-dependent protein kinase kinase 2 (Homo sapiens) (Q96RR4 2-588 limits assumed): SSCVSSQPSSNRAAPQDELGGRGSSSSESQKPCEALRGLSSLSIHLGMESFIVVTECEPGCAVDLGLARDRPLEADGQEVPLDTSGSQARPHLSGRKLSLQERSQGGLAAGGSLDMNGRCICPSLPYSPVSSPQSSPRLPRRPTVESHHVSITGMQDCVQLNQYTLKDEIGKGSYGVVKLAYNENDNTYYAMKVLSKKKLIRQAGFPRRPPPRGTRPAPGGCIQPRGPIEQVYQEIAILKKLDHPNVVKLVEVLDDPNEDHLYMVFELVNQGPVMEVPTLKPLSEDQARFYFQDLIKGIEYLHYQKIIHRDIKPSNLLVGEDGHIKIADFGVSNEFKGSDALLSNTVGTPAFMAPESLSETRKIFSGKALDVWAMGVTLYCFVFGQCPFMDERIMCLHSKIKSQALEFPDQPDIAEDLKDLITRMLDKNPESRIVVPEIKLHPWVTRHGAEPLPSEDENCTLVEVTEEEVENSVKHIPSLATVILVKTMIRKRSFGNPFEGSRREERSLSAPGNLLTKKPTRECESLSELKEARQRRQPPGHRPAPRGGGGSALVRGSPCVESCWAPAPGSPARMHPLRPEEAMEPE
Sequence of Casein kinase I isoform gamma-1 (Homo sapiens) (Q9HCP0 whole entry, looked up, canonical isoform): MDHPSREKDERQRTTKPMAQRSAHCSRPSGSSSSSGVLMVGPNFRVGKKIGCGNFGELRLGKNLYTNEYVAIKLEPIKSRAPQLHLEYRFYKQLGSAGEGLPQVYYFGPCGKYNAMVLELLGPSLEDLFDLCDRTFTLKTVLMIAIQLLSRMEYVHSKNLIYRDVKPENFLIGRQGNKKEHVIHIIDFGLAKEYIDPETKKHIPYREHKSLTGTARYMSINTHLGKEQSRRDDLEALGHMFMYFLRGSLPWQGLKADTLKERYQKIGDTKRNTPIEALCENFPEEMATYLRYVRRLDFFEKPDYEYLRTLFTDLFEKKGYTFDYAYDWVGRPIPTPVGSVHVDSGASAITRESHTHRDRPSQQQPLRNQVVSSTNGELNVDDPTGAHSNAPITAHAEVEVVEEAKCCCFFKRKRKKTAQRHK
Sequence of Tyrosine-protein kinase BTK (Homo sapiens) (Q06187 whole entry): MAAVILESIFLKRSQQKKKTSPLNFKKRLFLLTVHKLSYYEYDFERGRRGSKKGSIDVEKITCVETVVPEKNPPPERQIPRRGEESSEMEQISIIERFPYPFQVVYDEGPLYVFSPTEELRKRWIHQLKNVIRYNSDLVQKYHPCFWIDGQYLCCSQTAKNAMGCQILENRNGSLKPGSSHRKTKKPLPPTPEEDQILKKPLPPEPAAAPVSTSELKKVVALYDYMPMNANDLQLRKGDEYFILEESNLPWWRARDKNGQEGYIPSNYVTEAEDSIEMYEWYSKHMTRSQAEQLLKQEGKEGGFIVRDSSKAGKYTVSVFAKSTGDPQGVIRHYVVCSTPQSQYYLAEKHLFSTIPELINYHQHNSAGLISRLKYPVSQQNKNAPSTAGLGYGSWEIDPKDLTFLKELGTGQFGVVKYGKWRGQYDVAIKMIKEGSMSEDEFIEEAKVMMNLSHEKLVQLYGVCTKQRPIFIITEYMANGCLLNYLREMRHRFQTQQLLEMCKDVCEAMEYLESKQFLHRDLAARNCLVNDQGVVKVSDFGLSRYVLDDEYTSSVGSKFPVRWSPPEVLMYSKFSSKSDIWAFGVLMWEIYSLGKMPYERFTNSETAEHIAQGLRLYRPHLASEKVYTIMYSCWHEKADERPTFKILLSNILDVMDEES
Sequence of Mitogen-activated protein kinase 1 (Homo sapiens) (P28482 whole entry): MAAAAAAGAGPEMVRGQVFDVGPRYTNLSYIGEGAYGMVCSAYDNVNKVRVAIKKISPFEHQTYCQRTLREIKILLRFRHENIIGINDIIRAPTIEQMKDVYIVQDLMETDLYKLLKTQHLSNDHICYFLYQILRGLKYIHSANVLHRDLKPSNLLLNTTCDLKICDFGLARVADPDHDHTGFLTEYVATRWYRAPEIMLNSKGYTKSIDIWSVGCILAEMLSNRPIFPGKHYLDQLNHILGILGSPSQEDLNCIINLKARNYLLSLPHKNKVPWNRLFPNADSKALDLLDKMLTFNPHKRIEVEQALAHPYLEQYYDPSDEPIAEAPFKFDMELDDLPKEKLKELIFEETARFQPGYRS

- fold change (FC) [1]: 0.03
- inhibition [2]: 0%
- fold change (FC) [3]: 0.11
- inhibition [4]: 0%
- inhibition [5]: 2%
Structure (SMILES): CNC(=O)c1ccccc1Oc1nc(Nc2cc(OC)c(OC)c(OC)c2)ncc1Br

- fold change (FC) [6]: 0
- inhibition [7]: 0%
- fold change (FC) [8]: 0.3
- fold change (FC) [9]: 0.02
- fold change (FC) [10]: 0.61
- inhibition [11]: 0%
Structure (SMILES): CC(C)[C@H](NC(=O)c1cc(-c2cnn3cc(-c4ccc(OCCN5CCCCC5)cc4)cnc23)cs1)C(F)(F)F

- fold change (FC) [12]: 0
- inhibition [13]: 78%
- fold change (FC) [14]: 0
- fold change (FC) [15]: 0.07
- inhibition [17]: 0%
Structure (SMILES): O=C(N[C@@H](C1CC1)C(F)(F)F)c1cc(-c2cnn3cc(-c4ccc(F)cc4)cnc23)cs1
- fold change (FC) [16]: 0
